Compound activity from PubChem.
Most compounds without a hit are left out; they make up all but 1.8% or so of the library.
Gli-Sufu antag: Gli-Sufu pathway antagonists, primary screen, luciferase luminescence, Sufu-KO-LIGHT cells, uHTS; Sufu-KO-LIGHT fibroblasts, Gli luciferase reporter luminescence; inhibition, % at 5 µM; 340,000 tested, 0.74% active; AID 588413, 2011;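 active = inhibition above about 55%, limit read from the data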;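 note: 0% = DMSO-treated cells and 100% = wells with medium but no cells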
Jurkat NFkB inh: inhibitors of induced NF-kB luciferase reporter, primary screen, TCR NF-kB activation inhibitor project, cell-based, luminescence, uHTS; inhibition, % at 4 µM; 330,000 tested, 0.53% active; Jurkat, PMA/ionomycin-induced NF-kB luciferase reporter; in the data active = inhibition above about 50%
iPSC survival up: enhancers of single-cell hiPSC survival, primary screen, ATPlite luminescence; 100% = ROCK inhibitor wells, 0% = DMSO; 360,000 tested, 0.044% active; survival enhancement, % at 20 µM; in the data active = survival enhancement above about 18%;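 note: cells exposed to compounds for 16 hours before the ATP read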
H9c2 TAG inh: inhibitors of triacylglycerol accumulation, primary screen, cell-based, uHTS, fluorescence, H9c2; H9c2 cells, Nile Red lipid (TAG) fluorescence; cells loaded with 200 µM oleic acid; inhibition, % at 12.5 µM; 230,000 tested, 0.66% active;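 active = pattern-corrected inhibition of lipid staining of at least 50% with the nuclear-stain viability signal not falling by more than 50%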;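 note: 0% = DMSO wells and 100% = triacsin C control wells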
Lipid droplet: inhibitors of hepatocyte lipid droplet formation, primary screen, imaging, high-throughput imaging, BODIPY stain; AML12 mouse hepatocytes, oleate lipid droplets; inhibition, % at 6.5 µM; 240,000 tested, 0.4% active; AID 1656, 2009;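 active = lipid droplet intensity inhibited by at least 50%, with more than 500 cells counted; inconclusive = wells with under 300 cells, treated as cytotoxic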
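Material – mouse AML12 hepatocyte cell line, fixed after treatment · Compound dosing – one dose, 6.5 µM compound · Times – compound with oleate, overnight · Measured by – Image-based BODIPY and DAPI two-channel analysis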
697 NFkB inh: inhibitors of PMA/ionomycin-induced NF-kB reporter, 697 cells, primary screen, B-cell NF-kB inhibitor project, cell-based, luminescence, uHTS. 697 B-cell NF-kB luciferase reporter, 16 h. inhibition, % at 4 µM. 330,000 tested, 0.33% active; in the data active = inhibition above about 35%
Jurkat NFkB conf: PMA/ionomycin-induced NF-kB reporter inhibitors, Jurkat retest, confirmation, T-cell NF-kB inhibitor project, cell-based, luminescence, single concentration | shares compounds with Jurkat NFkB inh | Jurkat NF-kB luciferase, 16 h | inhibition, % at 4 µM | 2,700 tested, 27% active | AID 435020, 2010;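 active = inhibition reaching about 45% at 4 µM in either replicate, limit read from the data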;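 note: plate controls were PMA/ionomycin stimulated DMSO wells for no effect and unstimulated DMSO wells for full effect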
697 NFkB conf: PMA/ionomycin-induced NF-kB reporter inhibitors, 697 retest, confirmation, B-cell NF-kB inhibitor project, cell-based, luminescence, single concentration; shares compounds with 697 NFkB inh; 2,000 tested, 35% active; 697 B-cell NF-kB luciferase, 16 h; AID 449746, 2010; inhibition, % at 4 µM; in the data active = inhibition mostly above about 28%, no sharp cut-off; inactive = mostly below about 22%
Gli-Sufu confirm: Gli-SUFU pathway antagonists, confirmation, single concentration, luciferase luminescence, Sufu-KO-LIGHT cells; shares compounds with Gli-Sufu antag; Gli luciferase reporter; inhibition, % at 5 µM; 2,500 tested, 40% active; AID 602428, 2012;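 active = mean inhibition at 5 µM reaching about 45%, limit read from the data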;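 note: plate controls were DMSO-treated cells for no effect and wells lacking cells for full effect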
Gli cytotox: cytotoxicity in Sufu-KO-LIGHT cells, confirmation, cytotoxicity control for Gli-SUFU antagonist project, cell-based, ATP luminescence, single concentration. shares compounds with Gli-Sufu antag. AID 651994, 2013. cytotoxicity, % at 5 µM. 2,500 tested, 32% active;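 active = mean cytotoxicity at 5 µM above about 25%, limit read from the data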;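 note: cells exposed to compound overnight for roughly 16 to 18 hours; plate controls were DMSO wells with cells for no effect and medium without cells for full effect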
Wnt3a counter: Wnt3a reporter signal inhibition, confirmation, counter-screen for Gli-SUFU antagonist project, Wnt-LIGHT cells, luminescence, single concentration; 2,500 tested, 20% active; inhibition, % at 6.25 µM; Wnt3a-driven luciferase reporter; AID 651995, 2013; shares compounds with Gli-Sufu antag;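 active = mean inhibition above about 25%, limit read from the data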
Active calls of the source: *; ? = inconclusive; . = no result shown.

SMILES	Gli-Sufu antag	Jurkat NFkB inh	iPSC survival up	H9c2 TAG inh	Lipid droplet	697 NFkB inh	Jurkat NFkB conf	Gli-Sufu confirm	Gli cytotox	Wnt3a counter	others
Cc1ccnc(NC(=O)Nc2ccc(Br)cc2Cl)c1	-48.0	-156.8	-1.9	3.2	-22.5	-225.4	-101.4	.	.	.
CCOCCCNc1nc2c(C)cccn2c(=O)c1/C=C1\SC(=S)N(CC(C)C)C1=O	-0.9	0.5	3.8	-97.4	.	21.2	.	.	.	.
Cc1ccc(C(=O)CN2C(=O)c3ccccc3S2(=O)=O)cc1	78.2*	81.0*	-0.5	6.1	-5.2	72.9*	66.4*	86.8*	26.2*	95.3*	697 NFkB conf=51.4*
CCn1c2ccccc2c2cc(NC(=O)c3cc(OC)c(OC)c(OC)c3)ccc21	70.7*	57.5*	-1.0	.	.	-140.3	51.0*	59.8*	64.1*	0.3
COc1ccc(CCNc2ncnc3sccc23)cc1OC	75.0*	64.3*	-0.6	-26.0	-53.8	74.6*	66.8*	79.7*	43.1*	41.3*	697 NFkB conf=92.3*
COc1ccc(C(C(=O)NC2CCCCC2)N(C(=O)CCl)c2ccc(Cl)cc2)cc1 (stereo not drawn)	84.8*	75.9*	-2.0	.	-17.3	92.4*	19.5	32.9	27.8*	-13.0	697 NFkB conf=19.2*
Cc1ccc(-c2cc(-c3ccccc3)no2)cc1	-182.8	-203.1	-5.1	-4.8	.	-426.0	-149.4	.	.	.	697 NFkB conf=-362.1
Cc1cc(N2CCN(c3ccc(C(F)(F)F)cc3[N+](=O)[O-])CC2)c2ccccc2n1	51.7	-1.7	-0.2	-18.2	-1.2	-80.8	.	34.2	19.4	-53.4
Cc1ccc(-c2csc(N/N=C/c3ccco3)n2)c(C)c1	-13.3	-88.6	0.5	.	6.6	-402.7	.	.	.	.	697 NFkB conf=-20.4
COc1ccc(-c2nsc3c(N4CCCC4)ncnc23)cc1	-7.1	-76.8	-5.3	-12.1	.	-457.7	.	.	.	.	697 NFkB conf=-348.2
CCOc1ccc(N(CC(=O)Nc2ccccc2OCC)S(=O)(=O)c2c(C)noc2C)cc1	53.4	57.3*	-0.4	.	?	-25.1	61.6*	63.5*	51.8*	47.2*
COC(=O)CCC(=O)N1CCC(Oc2cccc(C(=O)NCc3ccccn3)c2)CC1	.	.	-1.9	3.0	.	.	.	.	.	.
CC(C)(C)C(=O)Nc1ccc(N=Nc2ccccc2)cc1	63.7*	-218.7	-0.8	1.3	-5.3	-261.2	15.5	54.5*	60.4*	82.3*	697 NFkB conf=-204.1
Cc1ccc(S(=O)(=O)N2C[C@@H]3[C@H]4CC[C@H](C4)[C@@H]3[C@@H](C)[C@@H]2c2cn(Cc3ccccc3)c3ncccc23)cc1	-8.9	.	-0.7	21.3	.	1.4	.	.	.	.
Cc1ccc(Nc2nc(-c3cccnc3)cs2)cc1C	-66.3	-196.3	-0.5	.	-13.3	-256.9	-51.6	.	.	.	697 NFkB conf=-125.0
CC1Oc2ccccc2C=C1/C=N/Nc1ccc(C(=O)O)cc1 (stereo not drawn)	-103.5	-126.0	0.5	31.8	-0.1	-350.5	.	.	.	.	697 NFkB conf=-103.9
CC(C)c1ccc(NC(=O)CCCC(=O)NCCc2ccccc2)cc1	53.4	-4.1	-0.6	9.5	6.0	-3.2	.	21.4	-4.4	-25.2
CC(=O)Nc1ccc(S(=O)(=O)N2c3ccccc3C(C)=CC2(C)C)cc1	57.4*	62.5*	0.4	28.4	-123.8	-25.2	53.2*	52.4*	53.7*	23.2
CC(C)(C)c1ccc(C(=O)Nc2ccc(F)cc2)s1	-89.6	-184.5	-0.4	-10.0	29.3	9.4	-171.2	.	.	.
CC(=O)N1CCCc2cc(S(=O)(=O)N3CCCC(C(=O)NCc4ccccc4)C3)ccc21 (stereo not drawn)	50.8	1.7	-0.2	.	-15.2	-9.7	.	20.5	8.0	-8.5
O=C(Nc1ccc(SC(F)(F)F)cc1)c1ccccn1	-93.7	-179.6	-2.5	-2.8	1.6	-262.8	-128.7	.	.	.	697 NFkB conf=-345.5
NC(N)=Nc1nc(C2COc3ccccc3O2)cs1 (stereo not drawn)	-65.0	-167.2	-2.1	0.6	-1.5	-239.1	-87.2	.	.	.
CSc1ccc(NC(=O)Nc2cc(C)ccn2)cc1	-111.8	-150.5	-0.5	.	2.9	-318.4	-85.6	.	.	.	697 NFkB conf=-204.2
CC(C)n1c(SCC(=O)NCc2ccco2)nnc1C1CC1	4.0	-6.0	0.7	3.8	-13.2	-2.0	.	.	.	.
COc1ccc(-c2nc(-c3ccc(Br)cc3)no2)c(OC)c1	-55.5	-190.0	-2.4	.	0.4	-139.4	-78.7	.	.	.
SMILES	Gli-Sufu antag	Jurkat NFkB inh	iPSC survival up	H9c2 TAG inh	Lipid droplet	697 NFkB inh	Jurkat NFkB conf	Gli-Sufu confirm	Gli cytotox	Wnt3a counter	others
O=S(=O)(c1ccc2c(c1)OCCO2)N1CCN(c2ncnc3sccc23)CC1	64.0*	51.5*	0.6	.	8.5	3.8	54.0*	60.6*	48.1*	21.9
CC(=O)c1c(C)[nH]c(C(=O)OCC(=O)Nc2ccc(C)cc2[N+](=O)[O-])c1C	77.3*	61.7*	-0.3	-30.0	-30.1	48.5*	68.8*	80.0*	26.5*	27.6*	697 NFkB conf=26.7
CCn1c2ccccc2c2cc(NC(=O)c3cc(OC)cc(OC)c3)ccc21	59.1*	59.8*	-1.2	.	?	2.9	41.5	62.2*	54.7*	-10.1
O=C(c1ccccc1)c1cc([N+](=O)[O-])ccc1N1CCOCC1	50.0	50.9*	1.1	.	?	-8.0	49.5*	55.6*	53.0*	-42.1
Cn1nc(C(C)(C)C)cc1C(=O)NCc1ccc(N2CCCC2=O)cc1	80.5*	65.8*	-2.3	.	-96.3	42.0*	65.8*	77.3*	36.0*	42.4*	697 NFkB conf=57.4*
COc1cc2ccc(=O)oc2c(O[C@@H]2O[C@H](CO)[C@@H](O)[C@H](O)[C@H]2O)c1O	3.1	10.7	-2.3	-4.8	4.8	13.4	.	21.5	6.0	-3.6
Cc1cc(C(C)(C)C)cc(C)c1C[n+]1ccc2ccccc2c1	79.1*	77.1*	-0.5	.	-91.5	19.5	50.7*	88.2*	22.7	45.8*
Cc1cc(C(=O)CN2C(=O)c3ccccc3S2(=O)=O)c(C)n1C(C)C	57.1*	55.2*	-4.7	-3.3	.	9.5	18.6	49.2*	12.4	43.6*
